From ChEMBL document CHEMBL1140692, “Toward the development of chemoprevention agents. Part II: Chemo-enzymatic synthesis and anti-inflammatory activities of a new class of 5-amino-2-substitutedphenyl-1,3-dioxacycloalkanes” (Bioorg Med Chem, 2007)

How the values were obtained:
[1] = Inhibition of bovine brain PKC; set-up: species or system Bos taurus
Caco-2 = assay: Ratio of permeability from apical to basolateral side over basolateral to apical side of human Caco-2 cell membrane; type: ADME, cell-based
[2] = Permeability from apical to basolateral side of human Caco-2 cell membrane; type: ADME, cell-based
[3] = Permeability from basolateral to apical side of human Caco-2 cell membrane; type: ADME, cell-based
Mus musculus [4] = assay: Gastrointestinal toxicity in mouse assessed as tail bleeding time at 200 mg/kg, po after 30 mins; type: organism-based; set-up: dose 200 mg/kg, route oral; conditions: in vivo, 0.5 h
Procedure, shortened: (§1)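 Male mice (18–22 g) are dosed orally and compared with an NS group. At 30, 45, 60 and 90 min after dosing, each mouse is restrained in a tube holder and a 2-mm cut is made on the tail. Blood is wiped away every 30 s until flow stops, and the time to cessation is recorded.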

Mus musculus [5] = assay: Gastrointestinal toxicity in mouse assessed as tail bleeding time at 200 mg/kg, po after 90 mins; type: organism-based; set-up: dose 200 mg/kg, route oral; conditions: in vivo, 1.5 h; procedure, shortened: as §1
Mus musculus [6] = assay: Gastrointestinal toxicity in mouse assessed as tail bleeding time at 200 mg/kg, po after 60 mins; type: organism-based; set-up: dose 200 mg/kg, route oral; conditions: in vivo, 1 h; procedure, shortened: as §1
Mus musculus [7] = assay: Gastrointestinal toxicity in mouse assessed as tail bleeding time at 200 mg/kg, po after 45 mins; type: organism-based; set-up: dose 200 mg/kg, route oral; conditions: in vivo, 0.75 h; procedure, shortened: as §1
Mus musculus [8] = assay: Antiinflammatory activity in Kunming mouse assessed as inhibition of xylene-induced ear edema at 20 mg/kg, po after […]rs; type: functional
Procedure, shortened: (§2)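 Male Kunming mice receive the agent orally as a suspension in 0.5% CMC; the vehicle group gets CMC alone. After 30 min, 0.03 ml xylene is applied to both surfaces of the right ear, and the left ear serves as control. At 2 h, mice are killed and 7-mm ear punches are weighed. Edema is taken as right minus left punch weight, and inhibition is calculated versus vehicle. n = 11; ANOVA.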

Mus musculus [9] = assay: Antiinflammatory activity in Kunming mouse assessed as inhibition of xylene-induced ear edema at 10 mg/kg, po after […]rs; type: functional; procedure, shortened: as §2
Mus musculus [10] = assay: Antiinflammatory activity in Kunming mouse assessed as inhibition of xylene-induced ear edema at 5 mg/kg, po after […]rs; type: functional; procedure, shortened: as §2

Row | Structure (SMILES) | IC50 [1] | Time (Mus musculus [4]) | Time (Mus musculus [5]) | Time (Mus musculus [6]) | Time (Mus musculus [7]) | also measured
1 | O=C(Cc1ccccc1)N[C@H]1CO[C@H](c2ccc([N+](=O)[O-])cc2)OC1 | 2850 µM |  |  |  |  | 
2 | O=C(Cc1ccccc1)N[C@H]1CO[C@H](c2ccc(Cl)cc2)OC1 | 2710 µM |  |  |  |  | 
3 | O=C(Cc1ccccc1)N[C@H]1CO[C@H](c2cccc([N+](=O)[O-])c2)OC1 | 2900 µM |  |  |  |  | 
4 | C[C@@H]1O[C@H](c2ccc(Cl)cc2)OC[C@H]1NC(=O)Cc1ccccc1 |  |  |  |  |  | Ratio (Caco-2): 1.48; Papp A→B [2]: 10.2 ×10⁻⁶ cm/s; Papp B→A [3]: 6.86 ×10⁻⁶ cm/s
5 | C[C@@H]1O[C@H](/C=C/c2ccccc2)OC[C@H]1NC(=O)Cc1ccccc1 |  |  |  |  |  | Ratio (Caco-2): 1.23; Papp A→B [2]: 8.8 ×10⁻⁶ cm/s; Papp B→A [3]: 7.15 ×10⁻⁶ cm/s
6 | O=C(Cc1ccccc1)N[C@H]1CCO[C@H](c2ccc(Cl)cc2)OC1 | 2920 µM |  |  |  |  | 
7 | O=C(Cc1ccccc1)N[C@H]1CCO[C@H](c2cccc([N+](=O)[O-])c2)OC1 | 2930 µM |  |  |  |  | 
8 | O=C(Cc1ccccc1)N[C@H]1CCO[C@@H](c2ccc(Cl)cc2)OC1 | 2950 µM |  |  |  |  | 
9 | N[C@H]1CO[C@@H](c2ccccc2)OC1 |  | 119.2 s | 118.7 s | 117.6 s | 118.8 s | 
10 | O=C(Cc1ccccc1)N[C@H]1CO[C@@H](c2ccc([N+](=O)[O-])cc2)OC1 | 2770 µM |  |  |  |  | 
11 | O=C(Cc1ccccc1)N[C@H]1CO[C@@H](c2cccc([N+](=O)[O-])c2)OC1 | 2810 µM |  |  |  |  | 
12 | C[C@@H]1O[C@@H](c2ccc([N+](=O)[O-])cc2)OC[C@H]1NC(=O)Cc1ccccc1 |  |  |  |  |  | Ratio (Caco-2): 1.49; Papp A→B [2]: 10.4 ×10⁻⁶ cm/s; Papp B→A [3]: 6.98 ×10⁻⁶ cm/s
13 | C[C@@H]1O[C@H](c2ccc([N+](=O)[O-])cc2)OC[C@H]1NC(=O)Cc1ccccc1 |  |  |  |  |  | Ratio (Caco-2): 1.49; Papp A→B [2]: 10.3 ×10⁻⁶ cm/s; Papp B→A [3]: 6.93 ×10⁻⁶ cm/s
14 | O=C(Cc1ccccc1)N[C@H]1CO[C@@H](/C=C/c2ccccc2)OC1 |  |  |  |  |  | Ratio (Caco-2): 1.14; Papp A→B [2]: 8.97 ×10⁻⁶ cm/s; Papp B→A [3]: 7.87 ×10⁻⁶ cm/s
15 | N[C@H]1CCCO[C@H](c2ccc(Cl)cc2)OC1 |  | 117.9 s | 118.3 s | 119.1 s | 118.7 s | 
16 | N[C@H]1CCCO[C@H](c2ccc([N+](=O)[O-])cc2)OC1 |  | 118.6 s | 117.7 s | 118.5 s | 120.3 s | 
17 | N[C@H]1CCCO[C@H](c2cccc([N+](=O)[O-])c2)OC1 |  | 117.8 s | 118 s | 121.5 s | 117.9 s | 
18 | N[C@H]1CCCO[C@@H](c2ccc(Cl)cc2)OC1 |  | 119.4 s | 117.8 s | 118.4 s | 117.5 s | 
19 | N[C@H]1CCCO[C@@H](c2cccc([N+](=O)[O-])c2)OC1 |  | 119.3 s | 119.3 s | 118.5 s | 118.2 s | 
20 | N[C@H]1CCO[C@@H](c2ccc([N+](=O)[O-])cc2)OC1 |  | 117.8 s | 117.2 s | 117.9 s | 118.5 s | 
21 | N[C@H]1CCO[C@@H](c2cccc([N+](=O)[O-])c2)OC1 |  | 120.1 s | 118.6 s | 118.5 s | 118.7 s | 
22 | N[C@H]1CO[C@H](c2ccccc2)OC1 |  | 119.3 s | 119.6 s | 119.7 s | 119.2 s | 
23 | C[C@@H]1O[C@@H](c2cccc([N+](=O)[O-])c2)OC[C@H]1N |  | 118.9 s | 118.3 s | 117.4 s | 119.2 s | 
24 | N[C@H]1CO[C@H](c2ccc(Cl)cc2)OC1 |  | 119 s | 119.6 s | 118.7 s | 118.9 s | 
25 | C[C@@H]1O[C@H](c2ccccc2)OC[C@H]1N |  | 118.7 s | 118.9 s | 118.6 s | 118.9 s | 
26 | N[C@H]1CO[C@H](c2cccc([N+](=O)[O-])c2)OC1 |  | 118.8 s | 118.7 s | 118.4 s | 118 s | 

Row | Structure (SMILES) | IC50 [1] | Time (Mus musculus [4]) | Time (Mus musculus [5]) | Time (Mus musculus [6]) | Time (Mus musculus [7]) | also measured
27 | Cc1ccc([C@H]2OC[C@@H](N)CO2)cc1 |  | 118.3 s | 118.4 s | 118.7 s | 119 s | 
28 | N[C@H]1CO[C@@H](c2ccc([N+](=O)[O-])cc2)OC1 |  | 119.4 s | 119.4 s | 120.6 s | 118.7 s | 
29 | C[C@@H]1O[C@@H](c2ccc(Cl)cc2)OC[C@H]1NC(=O)Cc1ccccc1 |  |  |  |  |  | Ratio (Caco-2): 1.46; Papp A→B [2]: 10.2 ×10⁻⁶ cm/s; Papp B→A [3]: 7 ×10⁻⁶ cm/s
30 | N[C@H]1CCO[C@@H](c2ccc(Cl)cc2)OC1 |  | 118.4 s | 119 s | 118.6 s | 119.6 s | 
31 | N[C@H]1CCO[C@H](c2ccc([N+](=O)[O-])cc2)OC1 |  | 118.5 s | 117.9 s | 118.6 s | 119 s | 
32 | N[C@H]1CCO[C@H](c2cccc([N+](=O)[O-])c2)OC1 |  | 117.9 s | 118.5 s | 119 s | 118.6 s | 
33 | C[C@@H]1O[C@H](c2cccc([N+](=O)[O-])c2)OC[C@H]1N |  | 118.9 s | 118.2 s | 119.5 s | 118.2 s | 
34 | O=C(Cc1ccccc1)N[C@H]1CO[C@@H](c2ccc(Cl)cc2)OC1 | 2690 µM |  |  |  |  | 
35 | Cc1ccc([C@@H]2OC[C@@H](N)[C@H](C)O2)cc1 |  | 120.4 s | 117.7 s | 118.9 s | 118.5 s | 
36 | C[C@@H]1O[C@H](c2ccc(Cl)cc2)OC[C@H]1N | 1140 µM | 119.6 s | 118.6 s | 118.7 s | 118.6 s | inhibition in vivo at 20 mg/kg (Mus musculus [8]): 67.9%; inhibition in vivo at 10 mg/kg (Mus musculus [9]): 46.2%; inhibition in vivo at 5 mg/kg (Mus musculus [10]): 29.8%; Ratio (Caco-2): 1.7; Papp A→B [2]: 11.7 ×10⁻⁶ cm/s; Papp B→A [3]: 6.88 ×10⁻⁶ cm/s
37 | O=C(Cc1ccccc1)N[C@H]1CCO[C@@H](c2cccc([N+](=O)[O-])c2)OC1 | 3010 µM |  |  |  |  | 
38 | N[C@H]1CCO[C@H](c2ccc(Cl)cc2)OC1 |  | 117.9 s | 118.6 s | 119.2 s | 118.5 s | 
39 | O=C(Cc1ccccc1)N[C@H]1CO[C@H](/C=C/c2ccccc2)OC1 |  |  |  |  |  | Ratio (Caco-2): 1.21; Papp A→B [2]: 8.86 ×10⁻⁶ cm/s; Papp B→A [3]: 7.32 ×10⁻⁶ cm/s
40 | O=C(Cc1ccccc1)N[C@H]1CCO[C@H](c2ccc([N+](=O)[O-])cc2)OC1 | 2860 µM |  |  |  |  | 
41 | O=C(Cc1ccccc1)N[C@H]1CCO[C@@H](c2ccc([N+](=O)[O-])cc2)OC1 | 2980 µM |  |  |  |  | 
42 | N[C@H]1CCCO[C@@H](c2ccc([N+](=O)[O-])cc2)OC1 |  | 118.6 s | 117.6 s | 118.4 s | 119 s | 
43 | C[C@@H]1O[C@H](c2ccc([N+](=O)[O-])cc2)OC[C@H]1N | 930 µM | 117.8 s | 119 s | 118.8 s | 118.1 s | inhibition in vivo at 20 mg/kg (Mus musculus [8]): 77.9%; inhibition in vivo at 10 mg/kg (Mus musculus [9]): 56.7%; inhibition in vivo at 5 mg/kg (Mus musculus [10]): 40.1%; Ratio (Caco-2): 1.86; Papp A→B [2]: 12.9 ×10⁻⁶ cm/s; Papp B→A [3]: 6.9 ×10⁻⁶ cm/s
44 | C[C@@H]1O[C@@H](C=Cc2ccccc2)OC[C@H]1N | 1620 µM | 117.2 s | 119.2 s | 118.4 s | 118.6 s | inhibition in vivo at 20 mg/kg (Mus musculus [8]): 52.9%; Ratio (Caco-2): 1.43; Papp A→B [2]: 10.2 ×10⁻⁶ cm/s; Papp B→A [3]: 7.17 ×10⁻⁶ cm/s
45 | C[C@@H]1O[C@H](C=Cc2ccccc2)OC[C@H]1N | 1700 µM | 120.7 s | 117.7 s | 117.6 s | 120.2 s | inhibition in vivo at 20 mg/kg (Mus musculus [8]): 51.6%; Ratio (Caco-2): 1.46; Papp A→B [2]: 10.3 ×10⁻⁶ cm/s; Papp B→A [3]: 7.06 ×10⁻⁶ cm/s
46 | Cc1ccc([C@H]2OC[C@@H](N)[C@H](C)O2)cc1 |  | 120.9 s | 118.7 s | 119.8 s | 121 s | 
47 | Cc1ccc([C@H]2OC[C@H](N)CO2)cc1 |  | 118.5 s | 117.8 s | 119.5 s | 119.2 s | 
48 | N[C@H]1CO[C@H](c2ccc([N+](=O)[O-])cc2)OC1 |  | 119.5 s | 118.9 s | 118.6 s | 117.7 s | 
49 | N[C@H]1CO[C@@H](c2ccc(Cl)cc2)OC1 |  | 118.5 s | 119.4 s | 120.9 s | 118.9 s | 
50 | N[C@H]1CO[C@@H](c2cccc([N+](=O)[O-])c2)OC1 |  | 119.3 s | 120.2 s | 119.1 s | 118.2 s | 
51 | C[C@@H]1O[C@@H](c2ccc(Cl)cc2)OC[C@H]1N | 1100 µM | 118.3 s | 118.7 s | 118.5 s | 118.9 s | inhibition in vivo at 20 mg/kg (Mus musculus [8]): 66.7%; inhibition in vivo at 10 mg/kg (Mus musculus [9]): 54.5%; inhibition in vivo at 5 mg/kg (Mus musculus [10]): 39.4%; Ratio (Caco-2): 1.7; Papp A→B [2]: 11.9 ×10⁻⁶ cm/s; Papp B→A [3]: 7.01 ×10⁻⁶ cm/s
